# Measurements: ChEMBL document CHEMBL1140944, “A new class of vitamin D analogues that induce structural rearrangement of the ligand-binding pocket of the receptor” (J Med Chem, 2009)
# Positions count from the first letter of the chain named. pEC50: −log10 of the molar value. Calls of active or inactive are those of the source. The rule behind the calls is not given here.
# Tests used:
# [1] = biological target: T1, Vitamin D3 receptor (Bos taurus, UniProt Q28037); assay: Displacement of [3H]1,25-(OH)2D3 from bovine thymus vitamin D receptor
# T1 sequence (Q28037 whole entry): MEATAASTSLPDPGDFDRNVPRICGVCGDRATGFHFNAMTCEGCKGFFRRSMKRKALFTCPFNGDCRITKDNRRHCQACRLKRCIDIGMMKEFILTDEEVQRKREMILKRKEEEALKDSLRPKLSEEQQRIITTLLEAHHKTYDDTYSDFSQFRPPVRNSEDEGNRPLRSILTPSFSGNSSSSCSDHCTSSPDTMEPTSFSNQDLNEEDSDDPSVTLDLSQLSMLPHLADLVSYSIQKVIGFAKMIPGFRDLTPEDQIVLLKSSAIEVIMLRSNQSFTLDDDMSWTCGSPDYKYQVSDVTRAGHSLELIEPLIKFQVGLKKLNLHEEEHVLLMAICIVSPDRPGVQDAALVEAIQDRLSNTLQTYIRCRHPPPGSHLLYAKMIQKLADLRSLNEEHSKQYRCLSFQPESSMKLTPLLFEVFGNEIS
# In short: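 Bovine thymus VDR was dissolved in 0.05 M phosphate buffer, pH 7.4, with 0.3 M KCl and 5 mM DTT. Free ligand was removed with dextran-coated charcoal (20 min, 4 °C) and supernatant radioactivity counted. Nonspecific binding was subtracted; EC₅₀ came from dose-response curves; duplicate.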
# [2] = test system: HL-60; assay: Induction of cell differentiation in human HL60 cells after 4 days by NBT reduction assay; type: functional, cell-based
# In short: (§1)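 HL-60 promyelocytic leukemia cells were plated at 2 × 10⁵ cells/plate in Eagle's modified medium. Compound was added at 10^-6, 10^-7 or 10^-8 M for 4 days. Differentiation was scored by nitro blue tetrazolium reduction.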
# [3] = test system: HL-60; assay: Inhibition of 1,25-(OH)2D3-induced cell differentiation in human HL60 cells assessed as morphological changes at 10^-6 M by Wright-Geimsa staining; type: functional, cell-based
# In short: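 HL-60 cells were stained with Wright-Giemsa and their morphology examined by light microscopy.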
# [4] = biological target: T2, Vitamin D3 receptor (Homo sapiens) (UniProt P11473); assay: Antagonist activity at full length human VDR expressed in HEK293 cells overexpressing mouse osteopontin vitamin D-responsive element assessed as inhibition of 1,25-(OH)2D3-induced transcriptional activation after 16 hrs by dual luciferase reporter gene assay; type: functional, cell-based
# T2 sequence (whole entry): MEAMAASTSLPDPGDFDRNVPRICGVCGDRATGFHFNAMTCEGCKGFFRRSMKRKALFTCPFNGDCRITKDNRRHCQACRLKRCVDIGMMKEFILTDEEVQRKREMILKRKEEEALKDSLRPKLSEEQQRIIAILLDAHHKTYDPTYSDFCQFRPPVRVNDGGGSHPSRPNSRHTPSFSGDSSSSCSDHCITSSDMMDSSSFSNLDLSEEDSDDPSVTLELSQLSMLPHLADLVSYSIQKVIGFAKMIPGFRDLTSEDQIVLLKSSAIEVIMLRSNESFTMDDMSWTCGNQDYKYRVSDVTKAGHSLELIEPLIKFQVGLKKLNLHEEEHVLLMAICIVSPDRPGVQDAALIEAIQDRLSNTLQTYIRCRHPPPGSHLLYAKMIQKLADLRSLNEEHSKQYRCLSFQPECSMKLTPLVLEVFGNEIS
# [5] = test system: HEK293; assay: Inhibition of 1,25-(OH)2D3-induced CYP24A1 mRNA expression in HEK293 cells at 10^-6 M after 24 hrs by quantitative real time PCR; type: functional, cell-based; conditions: Homo sapiens
# In short: (§2)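 HEK293 cells were treated for 24 h with 10^-6 M compound, without (12) or with (15) 10^-8 M 1,25-(OH)₂D₃. CYP24A1 mRNA was measured by quantitative real-time RT-PCR and normalized to actin mRNA; mean ± SD of triplicates.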
# [6] = test system: T3, Vitamin D3 receptor (Homo sapiens), P11473 [H305A]; assay: Agonist activity at full length human VDR H305A mutant expressed in african green monkey COS7 cells overexpressing mouse osteopontin vitamin D-responsive element assessed as transcriptional activation at 10^-6 M after 16 hrs by dual luciferase reporter gene assay; type: functional, cell-based; conditions: COS-7
# T3 sequence (whole entry): T2 sequence (whole entry) with H305A
# In short: (§3)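 COS-7 cells in DMEM with 5% FBS, seeded at 2 × 10⁴ per well. After 24 h they were lipofected with the mutant hVDR plasmid (pCMX-hVDR), the SPPx3-TK-Luc reporter (three mouse osteopontin VDREs) and the pRL-CMV control. After 8 h, ligand was added at 10^-6 M, or ethanol vehicle, for 16 h. Firefly luciferase was normalized to the internal control; triplicate.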
# [7] = biological target: T2, Vitamin D3 receptor (Homo sapiens); assay: Agonist activity at full length human VDR expressed in HEK293 cells overexpressing mouse osteopontin vitamin D-responsive element assessed as transcriptional activation after 16 hrs by dual luciferase reporter gene assay; type: functional, cell-based
# [8] = biological target: T2, Vitamin D3 receptor (Homo sapiens); assay: Antagonist activity at full length human VDR expressed in african green monkey Cos7 cells overexpressing mouse osteopontin vitamin D-responsive element assessed as inhibition of 1,25-(OH)2D3-induced transcriptional activation after 16 hrs by dual luciferase reporter gene assay; type: functional, cell-based; conditions: COS-7
# In short: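 Cos7 cells were transfected with full-length hVDR, the SPPx3-TK-Luc osteopontin VDRE reporter and pRL-CMV. Test ligands were given together with 10^-9 M 1,25-(OH)₂D₃ for 16 h. Dual luciferase signal was normalized to the sea pansy control, with activity at 10^-8 M 1,25-(OH)₂D₃ set as 1; triplicate.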
# [9] = test system: T4, Vitamin D3 receptor (Homo sapiens), P11473 [H397A]; assay: Agonist activity at full length human VDR H397A mutant expressed in african green monkey COS7 cells overexpressing mouse osteopontin vitamin D-responsive element assessed as transcriptional activation at 10^-6 M after 16 hrs by dual luciferase reporter gene assay; type: functional, cell-based; conditions: COS-7; in short: as §3
# T4 sequence (whole entry): T2 sequence (whole entry) with H397A
# [10] = test system: HEK293; assay: Induction of CYP24A1 mRNA expression in HEK293 cells at 10^-6 M after 24 hrs by quantitative real time PCR; type: functional, cell-based; conditions: Homo sapiens; in short: as §2
# [11] = biological target: T2, Vitamin D3 receptor (Homo sapiens); assay: Agonist activity at full length human VDR expressed in african green monkey Cos7 cells overexpressing mouse osteopontin vitamin D-responsive element assessed as transcriptional activation after 16 hrs by dual luciferase reporter gene assay; type: functional, cell-based; conditions: COS-7
# In short: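 COS-7 cells in DMEM with 5% FBS were lipofected with full-length pCMX-hVDR, the SPPx3-TK-Luc osteopontin VDRE reporter and pRL-CMV. After 8 h, ligand or ethanol vehicle was added for 16 h. Dual luciferase read-out was normalized to the internal control. Activity at 10^-8 M 1,25-(OH)₂D₃ was set as 1; triplicate.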
# [12] = biological target: T2, Vitamin D3 receptor (Homo sapiens); assay: Agonist activity at human VDR expressed in african green monkey COS7 cells overexpressing GAL4 response element assessed as RXRalpha recruitment by mammalian two hybrid assay; type: functional, cell-based; conditions: COS-7
# [13] = biological target: T2, Vitamin D3 receptor (Homo sapiens); assay: Agonist activity at human VDR expressed in african green monkey COS7 cells overexpressing GAL4 response element assessed as SRC1 peptide recruitment by mammalian two hybrid assay; type: functional, cell-based; conditions: COS-7
# [14] = test system: HL-60; assay: Inhibition of 1,25-(OH)2D3-induced cell differentiation in human HL60 cells after 4 days by NBT reduction assay; type: functional, cell-based; in short: as §1
# [15] = biological target: T2, Vitamin D3 receptor (Homo sapiens); assay: Antagonist activity at human VDR expressed in african green monkey COS7 cells overexpressing GAL4 response element assessed as SRC1 peptide recruitment by mammalian two hybrid assay; type: functional, cell-based; conditions: COS-7
# [16] = test system: HL-60; assay: Inhibition of 1,25-(OH)2D3-induced differentiation in human HL60 cells after 4 days by NBT reduction assay
# [17] = test system: HEK293; assay: Inhibition of 1,25-(OH)2D3-induced CYP24A1 mRNA expression in HEK293 cells after 24 hrs by real time PCR; type: functional, cell-based; conditions: Homo sapiens
# In short: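 HEK293 cells were exposed to the indicated compound concentrations for 24 h. CYP24A1 mRNA was quantified by real-time RT-PCR against actin; triplicate.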
# [18] = biological target: T2, Vitamin D3 receptor (Homo sapiens); assay: Antagonist activity at human VDR expressed in african green monkey COS7 cells overexpressing GAL4 response element assessed as RXRalpha recruitment by mammalian two hybrid assay; type: functional, cell-based; conditions: COS-7
Compound,pEC50 [1],Activity [2],Activity [4],Activity [5],Activity [7],Activity [8],further results
C=C1/C(=C\C=C2/CCC[C@]3(C)[C@@H]([C@H](C)[C@@H](CCCC)C[C@@H](O)C(C)C)CC[C@@H]23)C[C@@H](O)C[C@@H]1O,7.70,,,,,,
C=C1/C(=C\C=C2/CCC[C@]3(C)[C@@H]([C@H](C)[C@H](CCCC)C[C@@H](O)C(C)C)CC[C@@H]23)C[C@@H](O)C[C@@H]1O,7.80,inactive,,,,,
C=C1/C(=C\C=C2/CCC[C@]3(C)[C@@H]([C@H](C)CCCC(C)(C)O)CC[C@@H]23)C[C@@H](O)C[C@@H]1O,,Active,,,,,Activity [3]: Active
C=C1/C(=C\C=C2/CCC[C@]3(C)[C@@H]([C@H](C)[C@H](CCCC)C[C@H](O)C(C)C)CC[C@@H]23)C[C@@H](O)C[C@@H]1O,8.47,inactive,Dose-dependent effect,Active,Dose-dependent effect,Dose-dependent effect,Activity [6]: Active
C=C1/C(=C\C=C2/CCC[C@]3(C)[C@@H]([C@H](C)[C@@H](CCO)CCCC)CC[C@@H]23)C[C@@H](O)C[C@@H]1O,7.96,inactive,,,,,
C=C1/C(=C\C=C2/CCC[C@]3(C)[C@@H]([C@H](C)[C@@H](CCCC)C[C@H](O)C(C)C)CC[C@@H]23)C[C@@H](O)C[C@@H]1O,8.42,inactive,Dose-dependent effect,Active,Dose-dependent effect,Dose-dependent effect,
C=C1/C(=C\C=C2/CCC[C@]3(C)[C@@H]([C@@H](C)[C@@H](CCO)CCCC)CC[C@@H]23)C[C@@H](O)C[C@@H]1O,7.70,inactive,Dose-dependent effect,Active,Dose-dependent effect,Dose-dependent effect,Activity [9]: Active
C=C1/C(=C\C=C2/CCC[C@]3(C)[C@@H]([C@@H](C)[C@H](CCO)CCCC)CC[C@@H]23)C[C@@H](O)C[C@@H]1O,8.70,Active,,,,,Activity [10]: Active; Activity [11]: Active; Activity [12]: Active; Activity [13]: Active
C=C1/C(=C\C=C2/CCC[C@]3(C)[C@@H]([C@H](C)[C@H](CCO)CCCC)CC[C@@H]23)C[C@@H](O)C[C@@H]1O,8.92,inactive,Dose-dependent effect,Active,Dose-dependent effect,Dose-dependent effect,Activity [3]: Active; Activity [14]: Active; Activity [15]: Active; Activity [16]: Active; Activity [17]: Dose-dependent effect; Activity [18]: Active
